Measurements published in ChEMBL document CHEMBL3351380, “Antioxidant and antimicrobial studies on fused-ring pyrazolones and isoxazolones” (Bioorg Med Chem, 2014).
≈ marks a conversion by molar mass, not a printed value. Calls of active or inactive are those of the source. The rule behind the calls is not given here.

Columns and labels:
Staphylococcus aureus [1] = assay: Antimicrobial activity against Staphylococcus aureus ATCC 25923 assessed as zone of inhibition at 100 ug/ml by agar well diffusion method; assay type: functional; conditions: for zone of inhibition at 100 µg/mL: read-out: IZ
Method in brief: (§1)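 For the agar well diffusion screen, samples at 100 µg/mL were made from a stock of 10 mg in 1 mL EtOH diluted 1:1 (v/v) with Mueller-Hinton medium. The zone of inhibition was scored as 5–10 mm poor, 10–15 moderate, 15–20 good and 20–25 very good. Gentamycin and nystatin were the reference drugs. Strains were confirmed at the University of Botswana microbiology laboratory.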

Staphylococcus aureus [2] = assay: Antimicrobial activity against Staphylococcus aureus ATCC 25923 by agar well diffusion method; assay type: functional
Pseudomonas aeruginosa [3] = assay: Antimicrobial activity against Pseudomonas aeruginosa NCIMB 8295 by agar well diffusion method; assay type: functional
Candida albicans [4] = assay: Antifungal activity against Candida albicans by agar well diffusion method; assay type: functional
[5] = Antioxidant activity assessed as DPPH radical scavenging activity after 3 hrs by spectrophotometry; assay type: physicochemical
Method in brief: (§2)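 DPPH (0.51 mM in methanol) was mixed 1:1 by volume with the compound at several concentrations (100, 50, 25 … µg/mL range). Absorbance was read against a control, and % inhibition = (A0−As)/A0 ×100. Readings were taken at 30 min and 3 h, with ascorbic acid as the reference. Triplicate measurements.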

Escherichia coli [6] = assay: Antimicrobial activity against Escherichia coli ATCC 8739 by agar well diffusion method; assay type: functional
[7] = Antioxidant activity assessed as DPPH radical scavenging activity after 30 mins by spectrophotometry; assay type: physicochemical; method in brief: as §2
Pseudomonas aeruginosa [8] = assay: Antimicrobial activity against Pseudomonas aeruginosa NCIMB 8295 assessed as zone of inhibition at 100 ug/ml by agar well diffusion method; assay type: functional; conditions: for zone of inhibition at 100 µg/mL: read-out: IZ; method in brief: as §1
[9] = Metal chelating activity of the compound assessed as formation of iron complex after 20 mins by spectrophotometry; assay type: physicochemical
Method in brief: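 Fe2+ chelation was measured by disruption of the o-phenanthroline–Fe2+ complex. O-phenanthroline (0.05% in methanol) and FeCl2 (0.1%) were mixed with the sample at various concentrations and held at room temperature for 20 min, then read at 510 nm. EDTA was the standard chelator. % chelation = (Acontrol−Asample)/Acontrol ×100, and IC50 came from plots of % chelation versus concentration. Triplicates.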

Candida albicans [10] = assay: Antifungal activity against Candida albicans assessed as zone of inhibition at 100 ug/ml by agar well diffusion method; assay type: functional; conditions: for zone of inhibition at 100 µg/mL: read-out: IZ; method in brief: as §1
Bacillus subtilis [11] = assay: Antimicrobial activity against Bacillus subtilis NCIB 3610 assessed as zone of inhibition at 100 ug/ml by agar well diffusion method; assay type: functional; conditions: for Activity: subsp. subtilis str. NCIB 3610; method in brief: as §1
Escherichia coli [12] = assay: Antimicrobial activity against Escherichia coli ATCC 8739 assessed as zone of inhibition at 100 ug/ml by agar well diffusion method; assay type: functional; method in brief: as §1
Bacillus subtilis [13] = assay: Antimicrobial activity against Bacillus subtilis NCIB 3610 by agar well diffusion method; assay type: functional; conditions: subsp. subtilis str. NCIB 3610
[14] = Antioxidant activity assessed as DPPH radical scavenging activity at 10 ug/ml after 3 hrs by spectrophotometry; assay type: physicochemical

Row | SMILES | zone of inhibition at 100 µg/mL (Staphylococcus aureus [1]) [mm] | MIC (Staphylococcus aureus [2]) | MIC (Pseudomonas aeruginosa [3]) | MIC (Candida albicans [4]) | IC50 [5] [µg/mL] | MIC (Escherichia coli [6]) | IC50 [7] [µg/mL] | zone of inhibition at 100 µg/mL (Pseudomonas aeruginosa [8]) [mm] | IC50 [9] [µg/mL] | zone of inhibition at 100 µg/mL (Candida albicans [10]) [mm] | zone of inhibition at 100 µg/mL (Bacillus subtilis [11]; subsp. subtilis str. NCIB 3610, read-out: IZ) [mm] | zone of inhibition at 100 µg/mL (Escherichia coli [12]; read-out: IZ) [mm] | MIC (Bacillus subtilis [13]) | Activity (Pseudomonas aeruginosa [8]) | inhibition (INH) [14] [%] | Activity (Bacillus subtilis [11]) | Activity (Escherichia coli [12]) | Activity (Staphylococcus aureus [1]) | Activity (Candida albicans [10])
1 | O=C1ON=C2C=C(c3cccs3)CC(c3cccc([N+](=O)[O-])c3)C12 (stereo not drawn) | 12 | 2.5 µg/mL (≈ 7.35 µM) | 2.5 µg/mL (≈ 7.35 µM) | 1.25 µg/mL (≈ 3.67 µM) | 197.78 (≈ 581 µM) | 2.5 µg/mL (≈ 7.35 µM) | 309.29 (≈ 909 µM) | 11 | 675.67 (≈ 1990 µM) | 15 | 14 | 13 | 1.25 µg/mL (≈ 3.67 µM) | – | – | – | – | – | –
2 | O=C1NN=C2C=C(c3ccc(O)cc3)CC(c3cccc([N+](=O)[O-])c3)C12 (stereo not drawn) | 11 | 2.5 µg/mL (≈ 7.16 µM) | inactive | 2.5 µg/mL (≈ 7.16 µM) | 30.23 (≈ 86.5 µM) | inactive | 55.88 (≈ 160 µM) | – | 80.91 (≈ 232 µM) | 11 | – | – | inactive | inactive | > 40 | inactive | inactive | – | –
3 | CCOC(=O)C1C(=O)C=C(c2ccc(Br)cc2)CC1c1cccc([N+](=O)[O-])c1 (stereo not drawn) | – | inactive | inactive | inactive | 409.1 (≈ 921 µM) | inactive | 409.1 (≈ 921 µM) | – | 1148.57 (≈ 2590 µM) | – | – | – | inactive | inactive | – | inactive | inactive | inactive | inactive
4 | O=C1ON=C2C=C(c3ccccc3)CC(c3cccc([N+](=O)[O-])c3)C12 (stereo not drawn) | – | inactive | 2.5 µg/mL (≈ 7.48 µM) | 2.5 µg/mL (≈ 7.48 µM) | 215.71 (≈ 645 µM) | inactive | 312.28 (≈ 934 µM) | 11 | 750.45 (≈ 2240 µM) | 10 | – | – | inactive | – | – | inactive | inactive | inactive | –
